Where “and” joins values, the source holds several entries; their conditions need not be identical. Equal values may be shown once.
Key:
[1] = Cytotoxicity in the HCoV 229E CPE assay; assay type: cell-based; conditions: human, MRC5 cells, not infected
Outline: (§1)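 Uninfected MRC5 human fetal lung fibroblasts seeded at 20,000 cells/well; test compound in cell assay medium as 3-fold serial dilutions to 8 concentrations, duplicate wells. Untreated cell controls run in parallel. Cytotoxicity expressed as percentage viability, with CC50 derived from this.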

[2] = Cytotoxicity in the HCoV 229E qPCR assay; assay type: cell-based; conditions: human, MRC5 cells, not infected
Outline: as §1

HCoV 229E = HCoV 229E qPCR assay in MRC5 cells; assay type: cell-based, human coronavirus 229E; conditions: read-out: HCoV 229E qPCR assay EC50, 200 TCID50, 2 days, viral RNA
Outline: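 MRC5 human fetal lung fibroblasts seeded at 20,000 cells/well received test compound (3-fold serial dilutions to 8 concentrations, duplicate wells) in cell assay medium and were infected with 200 TCID50 HCoV 229E. Viral RNA was quantified by qPCR following a previously published protocol. Uninfected untreated and infected untreated controls ran in parallel. Percentage inhibition was recorded; EC50 is the concentration giving 50% of maximal effect.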

[3] = a patient with MS; cited from earlier work
[4] = tested on: COVID-19-related lethality; conditions: meta-regression, patients with MS and COVID-19, N = 5634, P = 0.035; cited from earlier work

SMILES | CC50 at 3 days [1] | CC50 at 2 days [2] | EC50 (HCoV 229E) | plasma concentration [3] | protective effect on COVID-19-related lethality (β) [4]
Cc1oncc1C(=O)Nc1ccc(C(F)(F)F)cc1 [Leflunomide, leflunomide] | > 100 µM | > 100 µM |  |  | 
CCC(CC)COC(=O)[C@H](C)N[P@](=O)(OC[C@H]1O[C@@](C#N)(c2ccc3c(N)ncnn23)[C@H](O)[C@@H]1O)Oc1ccccc1 [Remdesivir (blinded), remdesivir] | > 100 µM | > 100 µM | < 0.046 µM |  | 
C/C(O)=C(\C#N)C(=O)Nc1ccc(C(F)(F)F)cc1 [Teriflunomide, teriflunomide] | > 100 µM | > 100 µM |  | 130 μM and 35 mg/L | −0.11

Reference: PMC9682045 (Biochemistry and Biophysics Reports, 2022)
